# Data published in ChEMBL document CHEMBL1287652, “QSAR modeling, synthesis and bioassay of diverse leukemia RPMI-8226 cell line active agents” (2010).
# Experiments:
# Assay type in all cases: functional
# RXF 393 = experiment: Antitumor activity against human RXF393 cells after 48 hrs by sulforhodamine B assay; conditions: RXF 393, 48 h
# Outline: (§1)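 Cells were cultured in RPMI-1640 (5% FBS, 2 mM L-glutamine), pre-incubated for 24 h with time-zero plates TCA-fixed, then exposed for 48 h to five serial dilutions. The SRB read-out at 515 nm used time-zero, control and test absorbances. GI50 solves [(Ti−Tz)/(C−Tz)]×100 = 50 (net protein increase). TGI is the concentration giving 100% growth inhibition.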
# LOX IMVI = experiment: Antitumor activity against human LOXIMVI cells after 48 hrs by sulforhodamine B assay
# Outline: (§2)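 Cells were grown in RPMI-1640 with 5% FBS and 2 mM L-glutamine, plated at 5000–40,000 cells/well, and preincubated for 24 h. A time-zero plate was TCA-fixed. Compounds were added from DMSO stock at five concentrations for 48 h at 37 °C. Cells were fixed with TCA (adherent 10%, suspension 16%) and stained with SRB, and A515 was read. GI50 and TGI were calculated from Tz, control and test absorbances.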
# MCF7 = experiment: Antitumor activity against human MCF7 cells after 48 hrs by sulforhodamine B assay; conditions: MCF7, 48 h; outline: as §2
# HT-29 = experiment: Antitumor activity against human HT-29 cells after 48 hrs by sulforhodamine B assay; conditions: HT-29, 48 h; outline: as §2
# MDA-MB-231 = experiment: Antitumor activity against human MDA-MB-231 cells after 48 hrs by sulforhodamine B assay; conditions: MDA-MB-231, 48 h; outline: as §2
# HCT-15 = experiment: Antitumor activity against human HCT15 cells after 48 hrs by sulforhodamine B assay; conditions: HCT-15, 48 h; outline: as §2
# NCI-H23 = experiment: Antitumor activity against human NCI-H23 cells after 48 hrs by sulforhodamine B assay; conditions: NCI-H23, 48 h; outline: as §1
# SK-MEL-5 = experiment: Antitumor activity against human SK-MEL-5 cells after 48 hrs by sulforhodamine B assay; conditions: SK-MEL-5, 48 h; outline: as §1
# TK-10 = experiment: Antitumor activity against human TK10 cells after 48 hrs by sulforhodamine B assay; conditions: TK-10, 48 h
# Outline: (§3)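 Cells grown in RPMI-1640 with 5% FBS and 2 mM glutamine, plated and preincubated 24 h; time-zero plates TCA-fixed. Five-level serial dilutions added, 48 h at 37 °C. TCA fixation, SRB staining, absorbance 515 nm. GI50 derived from [(Ti−Tz)/(C−Tz)]×100 = 50; TGI is concentration giving 100% growth inhibition.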
# OVCAR-8 = experiment: Antitumor activity against human OVCAR8 cells after 48 hrs by sulforhodamine B assay; conditions: OVCAR-8, 48 h; outline: as §1
# A498 = experiment: Antitumor activity against human A498 cells after 48 hrs by sulforhodamine B assay; conditions: A498, 48 h; outline: as §2
# BT-549 = experiment: Antitumor activity against human BT549 cells after 48 hrs by sulforhodamine B assay; conditions: BT-549, 48 h; outline: as §2
# NCI-H322M = experiment: Antitumor activity against human NCI-H322M cells after 48 hrs by sulforhodamine B assay; outline: as §1
# CCRF-CEM = experiment: Antitumor activity against human CCRF-CEM cells after 48 hrs by sulforhodamine B assay; outline: as §2
# A549 = experiment: Antitumor activity against human A549 cells after 48 hrs by sulforhodamine B assay; conditions: A549, 48 h; outline: as §2
# NCI/ADR-RES = experiment: Antitumor activity against human NCI/ADR-RES cells after 48 hrs by sulforhodamine B assay; outline: as §1
# SK-MEL-28 = experiment: Antitumor activity against human SK-MEL-28 cells after 48 hrs by sulforhodamine B assay; conditions: SK-MEL-28, 48 h; outline: as §1
# CAKI-1 = experiment: Antitumor activity against human Caki1 cells after 48 hrs by sulforhodamine B assay; conditions: CAKI-1, 48 h; outline: as §2
# M14 = experiment: Antitumor activity against human M14 cells after 48 hrs by sulforhodamine B assay; conditions: M14, 48 h; outline: as §2
# Malme-3M = experiment: Antitumor activity against human MALME-3M cells after 48 hrs by sulforhodamine B assay; outline: as §2
# UACC-257 = experiment: Antitumor activity against human UACC257 cells after 48 hrs by sulforhodamine B assay; conditions: UACC-257, 48 h; outline: as §3
# COLO 205 = experiment: Antitumor activity against human COLO205 cells after 48 hrs by sulforhodamine B assay; conditions: COLO 205, 48 h; outline: as §2
# T47D = experiment: Antitumor activity against human T47D cells after 48 hrs by sulforhodamine B assay; outline: as §3
# HCT-116 = experiment: Antitumor activity against human HCT116 cells after 48 hrs by sulforhodamine B assay; conditions: HCT-116, 48 h; outline: as §2
# HL-60(TB) = experiment: Antitumor activity against human HL-60(TB) cells after 48 hrs by sulforhodamine B assay; conditions: HL-60, 48 h
# Outline: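 NCI panel screen. Cells were grown in RPMI-1640 with 5% FBS and 2 mM L-glutamine, seeded at 5000–40,000 cells/well depending on doubling time, and preincubated 24 h at 37 °C in 5% CO2. Compound was diluted from a DMSO concentrate to five levels and given for 48 h. Settled cells were fixed with TCA (final 16%), stained with 0.4% SRB, and read at 515 nm. GI50 was taken from [(Ti−Tz)/(C−Tz)]×100 = 50.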
compound,measurement,setting,value
COc1ccc(NC(=O)Nc2ccccc2OCCCOc2ccccc2NC(=O)Nc2ccc(OC)cc2)cc1,TGI,RXF 393,> 100 µM
same,GI50,LOX IMVI,> 100 µM
same,TGI,LOX IMVI,> 100 µM
same,GI50,MCF7,> 100 µM
same,TGI,MCF7,> 100 µM
same,GI50,HT-29,> 100 µM
same,TGI,HT-29,> 100 µM
same,GI50,MDA-MB-231,8.8 µM
same,TGI,MDA-MB-231,> 100 µM
same,GI50,HCT-15,> 100 µM
same,TGI,HCT-15,> 100 µM
same,GI50,NCI-H23,12.4 µM
same,TGI,NCI-H23,> 100 µM
same,GI50,SK-MEL-5,> 100 µM
same,TGI,SK-MEL-5,> 100 µM
same,GI50,TK-10,4 µM
same,TGI,TK-10,49.7 µM
same,GI50,OVCAR-8,8.9 µM
same,TGI,OVCAR-8,> 100 µM
same,GI50,A498,16 µM
same,TGI,A498,72.9 µM
same,GI50,BT-549,1.5 µM
same,TGI,BT-549,29.2 µM
same,GI50,NCI-H322M,> 100 µM
same,TGI,NCI-H322M,> 100 µM
same,GI50,CCRF-CEM,14.4 µM
same,TGI,CCRF-CEM,78.9 µM
same,GI50,A549,> 100 µM
same,TGI,A549,> 100 µM
same,GI50,NCI/ADR-RES,> 100 µM
same,TGI,NCI/ADR-RES,> 100 µM
same,GI50,SK-MEL-28,> 100 µM
same,TGI,SK-MEL-28,> 100 µM
same,GI50,CAKI-1,> 100 µM
same,TGI,CAKI-1,> 100 µM
same,GI50,M14,45.7 µM
same,TGI,M14,> 100 µM
same,GI50,Malme-3M,0.3 µM
same,TGI,Malme-3M,5.3 µM
same,GI50,UACC-257,> 100 µM
same,TGI,UACC-257,> 100 µM
same,GI50,COLO 205,14.3 µM
same,TGI,COLO 205,> 100 µM
same,GI50,T47D,> 100 µM
same,TGI,T47D,> 100 µM
same,GI50,HCT-116,5.3 µM
same,TGI,HCT-116,> 100 µM
same,GI50,HL-60(TB),26.7 µM
same,TGI,HL-60(TB),68 µM
